Screens: PubChem BioAssay, Broad Institute
Only some compounds are listed: those with a hit (about 2.9% of all), similar ones and a draw of the others.
S100A4 MyoIIA – S100A4-myosin IIA interaction inhibition | 0.14% of 360,000 active | inhibition, % at 10.7 µM | P26447 | AID 652163 | S100A4/TAMRA-MyoIIA peptide fluorescence polarization;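 active = mean inhibition of at least 70% across replicates, with every replicate also reaching that level; inconclusive = mean inhibition reaches 70% but some replicates fall short; inactive = mean inhibition below 70%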
Target sequence (P26447 whole entry, looked up): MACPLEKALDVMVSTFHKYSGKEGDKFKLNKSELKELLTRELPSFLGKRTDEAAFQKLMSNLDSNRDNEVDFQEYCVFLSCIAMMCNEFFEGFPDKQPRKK
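Material: S100A4 monomer (human). Medium: Calcium-containing HEPES buffer, pH 7.2. Probe or stimulus: labelled myosin peptide probe, 5 nM. Compound dosing: one concentration per compound. Timing: polarization read 5 min after assay mix addition, stable 5–60 min. Benchmarks: DMSO as neutral control, TFP as positive control.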
SIRT5 inh – blocks human SIRT5 desuccinylation of peptide. Q9NXA8. 1.1% of 330,000 active. inhibition, % at 15 µM. Purified SirT5, succinyl-peptide AMC, trypsin-coupled fluorescence; in the data active = inhibition above about 15%; inconclusive = no clear call, values can overlap the other calls
Target sequence (Q9NXA8 whole entry, looked up): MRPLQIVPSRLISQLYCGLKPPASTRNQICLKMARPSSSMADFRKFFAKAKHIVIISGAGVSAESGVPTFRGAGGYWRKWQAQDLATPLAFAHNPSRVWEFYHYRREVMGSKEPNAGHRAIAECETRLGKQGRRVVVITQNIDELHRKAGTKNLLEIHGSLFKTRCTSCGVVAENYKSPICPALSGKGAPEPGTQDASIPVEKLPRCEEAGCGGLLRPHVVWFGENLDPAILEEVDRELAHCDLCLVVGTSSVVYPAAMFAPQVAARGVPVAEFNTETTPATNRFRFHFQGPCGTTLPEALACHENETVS
PGC1a acetyl inh – lowers PGC1a acetylation signal in U2OS cells; 0.17% of 350,000 active; AID 651687; inhibition, % at 15.6 µM; AlphaScreen anti-acetyl-lysine; with virally co-expressed GCN5 acetyltransferase;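 active = every replicate shows inhibition of at least 40%; inconclusive = mean inhibition at least 40% but some replicate below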
Statin myotox sup – suppressors of simvastatin-induced myotoxicity in C2C12 myotubes | AID 602340 | ATP luminescence, 48 h; scaled: DMSO 0, geranylgeraniol control 100 | rescue of ATP level, % at 7.49 µM | 0.78% of 330,000 active;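 active = mean ATP rescue above about 67%, or every replicate alone reaching that limit, limit read from the data, passing the limit was not always enough; inconclusive = no clear call, values can overlap the other calls; inactive = mean under the limit and some replicate under it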;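 note: myotubes were challenged with 10 µM simvastatin during compound exposure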
DENV2 CPE – DENV2-induced cell death inhibition; DENV2-infected cells, cytopathic effect rescue, plate reader; CPE inhibition, % at 9.99 µM; 1.7% of 350,000 active; AID 651640; in the data active = CPE inhibition above about 20%, passing the limit was not always enough; inconclusive = no clear call, values can overlap the other calls; tested in BHK-21 cells
Numbers stand for hits; i = inactive; ? = inconclusive; nt = no result shown.

SMILES	S100A4 MyoIIA	SIRT5 inh	PGC1a acetyl inh	Statin myotox sup	DENV2 CPE
CO[C@@H]1CN(C)C(=O)c2cc(NC(=O)c3cc(C)on3)ccc2OC[C@@H](C)N(S(=O)(=O)c2ccccc2)C[C@H]1C	i	i	i	i	i
CCOc1ccc(NC(=O)CN(Cc2ccccc2)S(C)(=O)=O)cc1	nt	nt	i	110	nt
C[C@@H]1CN([C@@H](C)CO)C(=O)c2cc(NS(C)(=O)=O)ccc2O[C@@H]1CN(C)Cc1ccc(Cl)c(Cl)c1	i	i	i	i	i
COc1ccccc1S(=O)(=O)N[C@@H]1CC[C@H](CCNC(=O)C2CCCCC2)O[C@@H]1CO	i	i	i	i	i
O=C(NCc1ccco1)C(c1ccccc1)N(C(=O)Cc1cccs1)c1ccccc1 (stereo unspecified)	nt	nt	i	125.2	nt
CCOc1ccc(N2CC(C(=O)Nc3ccc(S(=O)(=O)NCC4CCCO4)cc3)CC2=O)cc1 (stereo unspecified)	i	i	56	i	i
COc1cc(C)c(-c2cc(C(=O)O)c(C)o2)cc1C(C)C	nt	nt	i	95	nt
Cc1cccc(NC(=O)Cn2c(=O)n(CC3CCCO3)c(=O)c3ccccc32)c1 (stereo unspecified)	i	i	nt	i	i
O=c1cc(O)c2sc3nc4c(c(C(F)(F)F)c3c2[nH]1)CCCCC4	i	17	i	i	i
O=C(O)c1nn(-c2ccccc2)nc1-c1nn(-c2ccccc2)nc1C(=O)O	nt	nt	i	136	nt
CO[C@H]1CN(C)C(=O)c2ccc(NC(C)=O)cc2OC[C@H](C)N(Cc2cc(F)ccc2F)C[C@@H]1C	i	i	i	i	31.7
Clc1ccc(-c2csc(-c3cccnc3)n2)s1	i	i	i	i	51
C[C@H]1CN([C@@H](C)CO)C(=O)CCCn2cc(nn2)CO[C@H]1CN(C)C(=O)OCc1ccccc1	i	i	i	i	i
O=C(NCc1ccccc1Cl)[C@H]1CCCN1C(=O)[C@H]1CCCN1	i	i	nt	nt	i
C[C@@H]1CCCCO[C@H](CN(C)C(=O)NC2CCCCC2)[C@H](C)CN([C@@H](C)CO)C(=O)c2cc(NC(=O)c3ccccc3)ccc2O1	nt	nt	i	nt	43
C[C@@H]1CN([C@@H](C)CO)C(=O)c2cc(NC(=O)Nc3ccc(F)cc3)ccc2O[C@@H](C)CCCCO[C@@H]1CN(C)C(=O)Nc1ccc2c(c1)OCO2	i	i	i	nt	23
Cc1cc(NC(=O)c2ccc(F)cc2)no1	i	nt	i	i	i
O=C(Nc1ccc(F)cc1F)NC1CC(=O)N(Cc2ccccc2)C1 (stereo unspecified)	nt	nt	i	86	nt
CC(C)c1cn(CC[C@@H]2CC[C@H](NS(=O)(=O)c3ccc(F)cc3)[C@H](CO)O2)nn1	i	i	i	i	i
C[C@@H]1CCCCO[C@@H](CN(C)C(=O)Nc2ccc3c(c2)OCO3)[C@@H](C)CN([C@@H](C)CO)C(=O)c2cc(NC(=O)Cc3ccccc3)ccc2O1	nt	nt	i	nt	i
CCC(=O)Nc1ccc2c(c1)C(=O)N(C)C[C@@H](OC)[C@@H](C)CN(C(=O)c1cccnc1)[C@H](C)CO2	i	i	i	i	i
C[C@@H]1CCCCO[C@@H](CN(C)C(=O)Nc2ccc(F)cc2)[C@H](C)CN([C@@H](C)CO)C(=O)c2cc(NS(=O)(=O)c3cccs3)ccc2O1	i	i	i	nt	i
O=C(COC(=O)c1n[nH]c(=O)c2ccccc12)Nc1ccccc1	i	19	nt	nt	i
C[C@H](CO)N1C[C@H](C)[C@H](CN(C)S(=O)(=O)c2cccc(F)c2)Oc2ncc(-c3cc4ccccc4o3)cc2C1=O	i	15	i	i	nt
CCOC(=O)C(CC)n1cnc2c(nnn2-c2ccc(OC)cc2)c1=O (stereo unspecified)	nt	nt	i	98	nt
SMILES	S100A4 MyoIIA	SIRT5 inh	PGC1a acetyl inh	Statin myotox sup	DENV2 CPE
CNC(=O)C[C@H]1CC[C@H]2[C@@H](COc3ccc(NC(=O)c4ccc5c(c4)OCO5)cc3C(=O)N2C)O1	nt	nt	i	i	i
Cn1c(=O)c(=O)n(C)c2cc(N3CCOCC3)c(NS(=O)(=O)c3ccc([N+](=O)[O-])cc3)cc21	i	i	i	109	i
O=C(NCCCn1ccnc1)/C(=C\c1cccs1)NC(=O)c1ccccc1	nt	nt	i	nt	nt
COc1cccc(NC(=O)C[C@H]2CC[C@@H]3[C@H](COc4ccc(NC(=O)C5CCOCC5)cc4C(=O)N3C)O2)c1	i	i	i	i	i
COc1ccc2c(Cl)c(-c3nnc(SCC(=O)c4ccccc4)n3C)sc2c1	nt	nt	i	116	nt
COc1ccc(CN=CC2=C(O)CNC2=O)cc1OC	nt	nt	i	94	nt
Cc1ccc(S(=O)(=O)Nc2ccc3c(c2)C(=O)N([C@H](C)CO)C[C@@H](C)[C@H](CN(C)S(=O)(=O)c2c(C)noc2C)OCCCC[C@H](C)O3)cc1	i	i	i	nt	i
Cc1ccc(Nc2nnc(SCC(=O)c3c(N)n(C4CC4)c(=O)[nH]c3=O)s2)cc1C	i	i	i	i	i
N#CCSc1ccccc1NC(=O)CN1C(=O)C(=O)N(Cc2ccccc2)C1=O	i	nt	nt	nt	41
O=C(NN1C(=O)/C(=C/C=C/c2ccccc2)SC1=S)c1ccncc1	i	22	nt	nt	i
O=C(NC1CCC1)[C@H]1[C@H](CO)[C@H]2Cn3c(ccc(-c4cccc(F)c4)c3=O)[C@@H]1N2Cc1cocn1	i	i	nt	i	i
O=C(CCN1CCCCC1)NCC[C@H]1CC[C@H](NC(=O)C2CCC2)[C@H](CO)O1	i	i	i	i	i
COc1ccc2c3c(n(C)c2c1)[C@@H](CO)N(C(=O)c1ccc(F)cc1)CC31CN(C)C1	nt	nt	i	nt	i
C[C@@H]1CCCCO[C@@H](CN(C)C(=O)Nc2ccc(C(F)(F)F)cc2)[C@@H](C)CN([C@H](C)CO)C(=O)c2cc(NS(=O)(=O)c3cn(C)cn3)ccc2O1	i	i	i	nt	i
O=C(c1cccnc1)N1CC[C@@H]2[C@H](CO)Nc3ccc(-c4ccccc4)cc3[C@@H]21	i	i	i	i	i
C[C@@H]1CN([C@@H](C)CO)C(=O)c2cc(NC(=O)NC3CCCCC3)ccc2O[C@@H](C)CCCCO[C@H]1CN(C)C(=O)c1ccccc1	i	i	i	85	i
C[C@@H]1CCCCO[C@H](CN(C)Cc2ccncc2)[C@@H](C)CN([C@@H](C)CO)C(=O)c2cc(NC(=O)NC3CCCCC3)ccc2O1	i	i	i	i	75
COc1ccc(CN(C)C[C@H]2OCc3cnnn3CCCC(=O)N([C@@H](C)CO)C[C@H]2C)cc1	i	i	i	i	i
O=C(C[C@@H]1CC[C@@H]2[C@H](COC[C@@H](O)CN2Cc2ccc(Oc3ccccc3)cc2)O1)N1CCCCC1	i	i	i	i	24
CC(=O)N1[C@H](CO)[C@@H](c2ccc(-c3cccc(F)c3)cc2)[C@H]1CNC(=O)C1CC1	nt	nt	i	i	124.2
O=C(Nc1ccc2nc(-c3cccnc3)[nH]c2c1)C12CC3CC(CC(C3)C1)C2	nt	nt	i	75.5	nt
O=C(Cc1cccnc1)N1CC2(C1)[C@H](c1ccccc1)[C@@H](CO)N2C(=O)C1CC1	i	i	i	nt	21
CO[C@@H]1CN(C)C(=O)c2ccc(NS(C)(=O)=O)cc2OC[C@H](C)N(C(=O)C2CCCCC2)C[C@@H]1C	i	i	i	i	i
Cc1cc(=O)[nH]c(Nc2c(C)n(C)n(-c3ccccc3)c2=O)n1	nt	nt	i	124	nt
